Data as given in ChEMBL document CHEMBL4020840, “Synthesis and Biological Evaluation of Selenium-Containing 4-Anilinoquinazoline Derivatives as Novel Antimitotic Agents” (J Med Chem, 2018).

Legend:
[1] = test system: A549; test: Induction of apoptosis in human A549 cells assessed as live cells at 2 nM after 24 hrs by Annexin V-FITC/propidium iodide staining based flow cytometry (reference value: 98.84%); type: functional
[2] = Selectivity index, ratio of IC50 for HLF to IC50 for human A549 cells
Procedure, shortened: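 MTT assay in normal cells and A549: seeding at 5 × 10³ cells/well for 24 h, 48 h compound exposure, then 5 mg/mL MTT for 4 h, DMSO solubilisation and absorbance at 570 nm. IC50 values came from dose–response curves of at least three independent experiments. Selectivity ratio = IC50 in normal cells / IC50 in A549.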

[3] = test system: HCT-116; test: Growth inhibition of human HCT116 cells after 48 hrs by MTT assay; type: functional, cell-based; conditions: HCT-116, 48 h
Procedure, shortened: (§1)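 MTT assay: log-phase cells plated at 5 × 10³/well for 24 h, then exposed to a range of test concentrations for 48 h. MTT (5 mg/mL) added for 4 h, formazan dissolved in DMSO, absorbance read at 570 nm. IC50 is the concentration giving 50% growth inhibition, from dose-response curves; at least three independent experiments, mean ± SE.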

[4] = test system: LoVo; test: Growth inhibition of human LoVo cells after 48 hrs by MTT assay; type: functional, cell-based; procedure, shortened: as §1
[5] = test system: MCF7; test: Antiproliferative activity against human MCF7 cells after 48 hrs by MTT assay; type: functional, cell-based; conditions: MCF7, 48 h; procedure, shortened: as §1
[6] = test system: A549/CDDP; test: Growth inhibition of human A549/CDDP cells after 48 hrs by MTT assay; type: functional, cell-based; procedure, shortened: as §1
[7] = test system: A549; test: Induction of apoptosis in human A549 cells assessed as late apoptotic cells at 2 nM after 48 hrs by Annexin V-FITC/propidium iodide staining based flow cytometry (reference value: 0.03%); type: functional
[8] = test system: A549; test: Induction of apoptosis in human A549 cells assessed as live cells at 4 nM after 48 hrs by Annexin V-FITC/propidium iodide staining based flow cytometry (reference value: 98.49%); type: functional
[9] = test system: A549; test: Induction of apoptosis in human A549 cells assessed as necrotic cells at 4 nM after 48 hrs by Annexin V-FITC/propidium iodide staining based flow cytometry relative to control; type: functional
[10] = test system: A549; test: Induction of mitochondrial membrane disruption in human A549 cells assessed as cells with intact mitochondrial membrane at 2 nM after 48 hrs by JC1 staining based flow cytometry (reference value: 99.13%); type: functional
[11] = test system: A549; test: Induction of mitochondrial membrane disruption in human A549 cells assessed as cells with mitochondrial membrane potential loss at 8 nM after 48 hrs by JC1 staining based flow cytometry (reference value: 0.82%); type: functional
[12] = test system: BJ; test: Antiproliferative activity against human BJ cells after 48 hrs by MTT assay; type: cell-based; procedure, shortened: as §1

## C[Se]c1ccc(N(C)c2nc(C)nc3ccccc23)cc1
[1]
  Activity: 78.97%
[2]
  Ratio IC50: 10
[3]
  IC50: 3 nM
[4]
  IC50: 9 nM
[5]
  IC50: 10 nM
[6]
  IC50: 9 nM
[7]
  Activity: 20.5%
[8]
  Activity: 10.31%
[9]
  Activity: 6.8%
[10]
  Activity: 83.86%
[11]
  Activity: 63.13%
[12]
  IC50: 19 nM
